Screens from PubChem BioAssay.
This is a sample that favours compounds with a hit; in the whole collection about 4.6% have one here.
OX1R antag-1: antagonists of human orexin 1 receptor; CHO/OX1R cells, Fluo-8 calcium fluorescence, orexin A; inhibition, % at 5 µM; AID 434989; 330,000 tested, 0.43% active;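 active = inhibition above its plate's threshold, mean inhibition of all tested compounds on the plate plus 3 SD, cut at about 37% in these data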
Target sequence (O43613 whole entry, looked up): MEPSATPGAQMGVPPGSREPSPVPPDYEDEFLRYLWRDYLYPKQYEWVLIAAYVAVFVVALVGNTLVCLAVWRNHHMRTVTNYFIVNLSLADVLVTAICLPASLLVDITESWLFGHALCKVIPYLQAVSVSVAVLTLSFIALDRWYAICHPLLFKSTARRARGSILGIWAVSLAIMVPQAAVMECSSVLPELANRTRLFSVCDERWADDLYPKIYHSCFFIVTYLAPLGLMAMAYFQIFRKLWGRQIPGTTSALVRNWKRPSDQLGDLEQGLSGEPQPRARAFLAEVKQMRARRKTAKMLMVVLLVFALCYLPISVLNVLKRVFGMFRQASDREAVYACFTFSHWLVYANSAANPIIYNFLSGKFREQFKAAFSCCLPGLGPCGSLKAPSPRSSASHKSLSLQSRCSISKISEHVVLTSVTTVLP
TAAR1 agonist: agonists of human TAAR1 | Q96RJ0 | CHO RD-HGA16 TAAR1, Fluo-8 calcium fluorescence; vehicle wells 0%, saturating PEA agonist 100% | activation, % at 3 µM | 360,000 tested, 0.99% active;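 active = activation above the mean activation of all test compounds in the run plus 3 SD, cut at about 38% in these data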
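Signal – calcium-sensitive Fluo-8 signal, excitation 470-495, emission 515-575 nm · System – RD-HGA16 (CHO) cells co-expressing Gα16 and hTAAR1 · Incubation – 17-24 h seeding, 75 min 37 °C dye, 30 min RT · Compound dosing – 3 µM single concentration · Repeats – no replicates (n 1)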
CHO parental Ca: counter-screen: ATP calcium response change in parental CHO cells | parental CHO-K1, ATP-induced calcium, Fluo-8 fluorescence | inhibition, % at 5.6 µM | 330,000 tested, 0.63% active | AID 463079;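 active = inhibition above that plate's mean sample inhibition plus 3 SD, cut at about 26% in these data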
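Test system: untransfected parental CHO cell line. Compound: one dose, 5.6 µM nominal. Detection: intracellular calcium via Fluo-8 no-wash fluorescent dye. Measure: % inhibition. Benchmarks: ATP-challenged DMSO wells low, unchallenged DMSO wells high.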
OX1R antag-2: OX1R (human) antagonism; AID 485270; O43613; inhibition, % at 6.6 µM; OX1R-expressing cells, FRET antagonist read-out; 330,000 tested, 1.8% active; in the data active = inhibition mostly above about 38%, no sharp cut-off; inactive = mostly below about 40%
TAAR1 antag: human TAAR1 antagonism; inhibition, % at 3 µM; Q96RJ0; CHO RD-HGA16 TAAR1, Fluo-8 calcium fluorescence, antagonist; 360,000 tested, 1.5% active;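 active = inhibition above a per-plate cutoff, the mean inhibition of test compounds on that plate plus 3 SD, cut at about 49% in these data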
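Test system: hTAAR1-expressing CHO RD-HGA16 cells, Gα16-coupled; Probe or stimulus: EC80 β-phenethylamine stimulus; Compound dosing: single nominal final test compound concentration of 3 µM; Timing: 140 s kinetic read after compound, 140 s after agonist; Signal: Fluo-8 calcium-sensitive fluorescence; Measure: % inhibition of agonist calcium response; Controls: DMSO and EC80 PEA controls.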
GPR7 antag: blocks human GPR7 receptor signaling; P48145; GPR7-expressing cells, fluorescence antagonist assay; inhibition, % at 4.4 µM; 290,000 tested, 1.1% active; in the data active = inhibition above about 16%, passing the limit was not always enough;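 also: cells stimulated with the agonist NPW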
Hits are given with their value.

What do the screens show for `C[C@@H]1CN([C@@H](C)CO)C(=O)CCCn2nncc2CO[C@@H]1CN(C)C(=O)Nc1ccnc(N2CCOCC2)c1`?
TAAR1 agonist: inactive; TAAR1 antag: inactive

Results for CCCCCCC12C(=Cc3cc4c(cc31)OCCO4)c1cc(OC)c(OC)cc1C(CC(=O)NCc1ccccc1)N2C(=O)OC (stereo unspecified) ?
TAAR1 agonist: inactive; TAAR1 antag: inactive

Results for Cc1cc(/C=C2\SC(=O)NC2=O)c(C)n1-c1ccc(N(C)C)cc1 ?
OX1R antag-1: inactive; TAAR1 agonist: inactive; CHO parental Ca: inactive; OX1R antag-2: inactive; TAAR1 antag: inactive; GPR7 antag: inactive

What do the screens show for `CC(=O)Nc1cccc(-c2csc(Nc3ccccn3)n2)c1`?
OX1R antag-1: inactive; TAAR1 agonist: inactive; CHO parental Ca: inactive; OX1R antag-2: 61; TAAR1 antag: inactive; GPR7 antag: inactive

Results for O=C(NCC1CCCN1S(=O)(=O)c1cccs1)C(=O)Nc1ccccc1Cl (stereo unspecified) ?
OX1R antag-1: inactive; TAAR1 agonist: inactive; CHO parental Ca: inactive; OX1R antag-2: 45; TAAR1 antag: inactive

What do the screens show for `CN1CCN(c2ccc([N+](=O)[O-])cc2S(=O)(=O)N2CCOCC2)CC1`?
OX1R antag-1: inactive; TAAR1 agonist: inactive; CHO parental Ca: inactive; OX1R antag-2: 94; TAAR1 antag: inactive; GPR7 antag: inactive

How did CCCCCCCCN1C(=O)[C@@H](CC(=O)NCC23CC4CC(CC(C4)C2)C3)C[C@@]2(C(=O)OC)C1=C[C@H](C(C)(C)C)O[C@@H]2C do in these assays?
TAAR1 agonist: inactive; TAAR1 antag: inactive

How did CN(C)S(=O)(=O)Oc1ccsc1C(=O)Nc1cccc(Cl)c1Cl do in these assays?
OX1R antag-1: inactive; TAAR1 agonist: inactive; CHO parental Ca: 46; OX1R antag-2: inactive; TAAR1 antag: inactive; GPR7 antag: inactive

Results for CC(C)(Oc1ccc(Cl)cc1)C(=O)Nc1ccncc1 ?
OX1R antag-1: inactive; TAAR1 agonist: inactive; CHO parental Ca: 37; OX1R antag-2: inactive; TAAR1 antag: inactive; GPR7 antag: inactive

Results for O=C(N/N=C/c1c(O)ccc2ccccc12)c1cccc(C(F)(F)F)c1 ?
OX1R antag-1: 56; TAAR1 agonist: 58; CHO parental Ca: inactive; OX1R antag-2: inactive; TAAR1 antag: 62; GPR7 antag: inactive

How did C[C@@H]1CN(C(=O)OC(C)(C)C)CCN1c1ccc(Br)c(C#N)c1 do in these assays?
TAAR1 agonist: inactive; TAAR1 antag: inactive

Results for CC(C)(OC(=O)c1ccc(F)cc1)c1cc2ccccc2c(=O)o1 ?
OX1R antag-1: inactive; TAAR1 agonist: inactive; CHO parental Ca: inactive; OX1R antag-2: inactive; TAAR1 antag: inactive

Results for CCOC(=O)c1c(C)oc2c1c(C(c1ccccc1)N1CCOCC1)c(O)c1ccccc12 (stereo unspecified) ?
OX1R antag-1: inactive; TAAR1 agonist: inactive; CHO parental Ca: inactive; OX1R antag-2: 62; TAAR1 antag: inactive; GPR7 antag: inactive

How did CCC(=O)N1CCN(c2ccccc2NC(=O)c2ccc([N+](=O)[O-])o2)CC1 do in these assays?
OX1R antag-1: inactive; TAAR1 agonist: inactive; CHO parental Ca: inactive; OX1R antag-2: inactive; TAAR1 antag: inactive; GPR7 antag: inactive

Results for O=C1NC(=S)S/C1=C\c1cc(Cl)ccc1Cl ?
TAAR1 agonist: inactive; TAAR1 antag: inactive

Results for O=C(CNC(=O)c1ccccc1Cl)NCCc1cccs1 ?
OX1R antag-1: inactive; TAAR1 agonist: 39.9; CHO parental Ca: inactive; OX1R antag-2: inactive; TAAR1 antag: inactive

What do the screens show for `CN(C)C(=O)N1CCN(C(=O)[C@H]2O[C@@H](n3ccc(N)nc3=O)[C@H](O)[C@@H]2O)CC1`?
TAAR1 agonist: inactive; TAAR1 antag: inactive

How did N#Cc1cc([N+](=O)[O-])ccc1NC(=O)COC(=O)CN1C(=O)C2CCCCC2C1=O (stereo unspecified) do in these assays?
OX1R antag-1: inactive; TAAR1 agonist: inactive; CHO parental Ca: inactive; OX1R antag-2: 43.5; TAAR1 antag: inactive

How did Cn1c(=O)c(C(=O)NCCO)c(O)c2ccccc21 do in these assays?
OX1R antag-1: inactive; TAAR1 agonist: inactive; CHO parental Ca: inactive; OX1R antag-2: inactive; TAAR1 antag: inactive; GPR7 antag: inactive

What do the screens show for `Cc1ccc(Cn2nnc(C(=O)Nc3cc(C)ccc3C)c2N)cc1`?
OX1R antag-1: inactive; TAAR1 agonist: 48; CHO parental Ca: inactive; OX1R antag-2: inactive; TAAR1 antag: inactive; GPR7 antag: inactive

What do the screens show for `NS(=O)(=O)c1ccc(CCNC(=O)COC(=O)/C=C/c2ccccc2Cl)cc1`?
OX1R antag-1: inactive; TAAR1 agonist: 41.5; CHO parental Ca: inactive; OX1R antag-2: inactive; TAAR1 antag: inactive; GPR7 antag: inactive

What do the screens show for `O=C(Nc1nc2c(s1)CCCC2=O)c1cnccn1`?
OX1R antag-1: inactive; TAAR1 agonist: inactive; CHO parental Ca: inactive; OX1R antag-2: 49.1; TAAR1 antag: inactive; GPR7 antag: inactive

What do the screens show for `COCCCN1C(=O)c2ccc(C(=O)OCC(=O)N3CCN(c4ccccc4)CC3)cc2C1=O`?
OX1R antag-1: inactive; TAAR1 agonist: inactive; CHO parental Ca: inactive; OX1R antag-2: 46; TAAR1 antag: inactive

How did Cc1ccc(N(C(=O)c2csnn2)C(C(=O)NC2CCCC2)c2ccccn2)cc1 (stereo unspecified) do in these assays?
OX1R antag-1: inactive; TAAR1 agonist: inactive; CHO parental Ca: inactive; OX1R antag-2: inactive; TAAR1 antag: inactive; GPR7 antag: inactive

Results for Fc1ccccc1CN1CCCN(C(=S)Nc2cccc(Cl)c2)C1 ?
OX1R antag-1: inactive; TAAR1 agonist: inactive; CHO parental Ca: 40; OX1R antag-2: inactive; TAAR1 antag: inactive; GPR7 antag: inactive

Results for Cc1n[nH]c(=O)c2c(NC(=O)CSc3nncs3)oc(C)c12 ?
OX1R antag-1: inactive; TAAR1 agonist: inactive; CHO parental Ca: inactive; OX1R antag-2: 48; TAAR1 antag: inactive

What do the screens show for `COc1ccc(Cn2c(=N)c(C(=O)NCC3CCCO3)cc3c(=O)n4ccccc4nc32)cc1` (stereo unspecified)?
OX1R antag-1: inactive; TAAR1 agonist: inactive; CHO parental Ca: inactive; OX1R antag-2: 61; TAAR1 antag: inactive; GPR7 antag: inactive

Results for COC(=O)Cc1nnn2c1[C@@H](C)[C@@H](c1ccccc1Br)OC[C@@H]2c1ccccc1 ?
TAAR1 agonist: inactive; TAAR1 antag: inactive

Results for C[C@H](CO)N1C[C@H](C)[C@H](CN(C)C(=O)c2ccc3ccn(C)c3c2)OCc2cnnn2CCCC1=O ?
TAAR1 agonist: inactive; TAAR1 antag: inactive
